Results from ChEMBL document CHEMBL1909613, “Synthesis and biological activity of new bispyridinium salts of 4,4'-bispyridyl-5,5'-perfluoroalkyl-2,2'-bisoxazoles” (Eur J Med Chem, 2011).

How the values were obtained:
HT-29 = assay: Cytotoxicity against human HT-29 cells after 72 hrs by MTT assay; format: functional, cell-based
Outline: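 HT-29 cells grown in DMEM with 10% FBS at 37 °C, 95% humidity, 5% CO2. Seeded and held 24 h, then exposed to increasing concentrations in fresh medium for 72 h, quadruplicate wells per concentration. Viability by MTT absorbance at 595 nm. IC50 from a plot of log OD versus log drug concentration.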

Choline kinase alpha = Choline kinase alpha (Homo sapiens, UniProt P35790); assay: Inhibition of recombinant human Choline kinase alpha using [methyl-14C]choline chloride as substrate after 30 mins by autoradiography
Sequence of Choline kinase alpha (P35790 whole entry): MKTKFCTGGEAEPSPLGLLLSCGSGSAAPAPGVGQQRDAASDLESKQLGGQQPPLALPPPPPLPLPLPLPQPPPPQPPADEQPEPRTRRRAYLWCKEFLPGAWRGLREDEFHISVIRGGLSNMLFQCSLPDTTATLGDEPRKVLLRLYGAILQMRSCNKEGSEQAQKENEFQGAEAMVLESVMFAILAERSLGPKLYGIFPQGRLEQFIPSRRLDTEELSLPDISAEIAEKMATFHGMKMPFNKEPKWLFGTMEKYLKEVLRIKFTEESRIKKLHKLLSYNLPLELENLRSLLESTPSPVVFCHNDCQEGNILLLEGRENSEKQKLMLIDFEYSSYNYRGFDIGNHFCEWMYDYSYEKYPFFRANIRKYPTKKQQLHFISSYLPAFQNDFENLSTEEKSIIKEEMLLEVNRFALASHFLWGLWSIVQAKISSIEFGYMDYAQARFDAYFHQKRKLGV
Outline: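 Extracts from cells expressing recombinant human ChoK were incubated 30 min at 37 °C in 100 mM Tris pH 8, 10 mM MgCl2, 10 mM ATP and [methyl-14C]choline chloride. Reaction stopped on ice with 500 mM EDTA. Choline and phosphocholine were separated by silica TLC (0.9% NaCl:methanol:ammonium hydroxide 50:70:5) and quantified by electronic autoradiography. IC50 came from a Hill-equation least-squares fit of PCho/(PCho+Cho) versus inhibitor concentration.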

| SMILES | IC50 (Choline kinase alpha) [µM] | IC50 (HT-29; Homo sapiens, HT-29, 72 h) [µM] | IC50 (HT-29; ht-29) [µM] |
| --- | --- | --- | --- |
| OCC[n+]1ccc(-c2nc(-c3ccc(C(c4ccc(-c5nc(-c6cc[n+](CCO)cc6)c(C(F)(F)C(F)(F)F)o5)cc4)(C(F)(F)F)C(F)(F)F)cc3)oc2C(F)(F)C(F)(F)F)cc1 [listing 1 of 2 here] | 4.2 |  | 7.7 |
| CN(C)C(=O)C[n+]1ccc(-c2nc(-c3ccc(-c4nc(-c5cc[n+](CC(=O)N(C)C)cc5)c(C(F)(F)C(F)(F)F)o4)cc3)oc2C(F)(F)C(F)(F)F)cc1 | 15 | > 50 |  |
| OCC[n+]1ccc(-c2nc(-c3ccc(C(c4ccc(-c5nc(-c6cc[n+](CCO)cc6)c(C(F)(F)C(F)(F)F)o5)cc4)(C(F)(F)F)C(F)(F)F)cc3)oc2C(F)(F)C(F)(F)F)cc1 [listing 2 of 2 here] | 4.4 | 6 |  |
| CN(C)C(=O)C[n+]1ccc(-c2nc(-c3ccc(-c4ccc(-c5nc(-c6cc[n+](CC(=O)N(C)C)cc6)c(C(F)(F)C(F)(F)C(F)(F)F)o5)cc4)cc3)oc2C(F)(F)C(F)(F)C(F)(F)F)cc1 | 4.25 | 2.5 |  |
| OCC[n+]1ccc(-c2nc(-c3ccc(-c4ccc(-c5nc(-c6cc[n+](CCO)cc6)c(C(F)(F)F)o5)cc4)cc3)oc2C(F)(F)F)cc1 [listing 1 of 2 here] | > 20 |  | 1.85 |
| CN(C)C(=O)C[n+]1ccc(-c2nc(-c3ccc(-c4nc(-c5cc[n+](CC(=O)N(C)C)cc5)c(C(F)(F)F)o4)cc3)oc2C(F)(F)F)cc1 | 1.35 | > 50 |  |
| CN(C)C(=O)C[n+]1ccc(-c2nc(-c3ccc(C(c4ccc(-c5nc(-c6cc[n+](CC(=O)N(C)C)cc6)c(C(F)(F)F)o5)cc4)(C(F)(F)F)C(F)(F)F)cc3)oc2C(F)(F)F)cc1 | 6.15 | > 20 |  |

More lines, in order of falling IC50 (Choline kinase alpha), values ahead:

| IC50 (Choline kinase alpha) [µM] | SMILES | IC50 (HT-29; Homo sapiens, HT-29, 72 h) [µM] | IC50 (HT-29; ht-29) [µM] |
| --- | --- | --- | --- |
| 23.8 | OCC[n+]1ccc(-c2nc(-c3ccc(-c4ccc(-c5nc(-c6cc[n+](CCO)cc6)c(C(F)(F)F)o5)cc4)cc3)oc2C(F)(F)F)cc1 [listing 2 of 2 here] | 1.5 |  |
| 17.3 | OCC[n+]1ccc(-c2nc(-c3ccc(-c4ccc(-c5nc(-c6cc[n+](CCO)cc6)c(C(F)(F)C(F)(F)C(F)(F)F)o5)cc4)cc3)oc2C(F)(F)C(F)(F)C(F)(F)F)cc1 | 2.26 |  |
| 14.2 | FC(F)(F)C(F)(F)c1oc(-c2ccc(C(c3ccc(-c4nc(-c5cc[n+](CCCl)cc5)c(C(F)(F)C(F)(F)F)o4)cc3)(C(F)(F)F)C(F)(F)F)cc2)nc1-c1cc[n+](CCCl)cc1 | 9.3 |  |
| 13.5 | OCC[n+]1ccc(-c2nc(-c3ccc(C(c4ccc(-c5nc(-c6cc[n+](CCO)cc6)c(C(F)(F)C(F)(F)C(F)(F)F)o5)cc4)(C(F)(F)F)C(F)(F)F)cc3)oc2C(F)(F)C(F)(F)C(F)(F)F)cc1 | 6.35 |  |
| 12.5 | FC(F)(F)c1oc(-c2ccc(C(c3ccc(-c4nc(-c5cc[n+](CCCl)cc5)c(C(F)(F)F)o4)cc3)(C(F)(F)F)C(F)(F)F)cc2)nc1-c1cc[n+](CCCl)cc1 | 13.8 |  |
| 11.6 | FC(F)(F)C(F)(F)C(F)(F)c1oc(-c2ccc(C(c3ccc(-c4nc(-c5cc[n+](CCCl)cc5)c(C(F)(F)C(F)(F)C(F)(F)F)o4)cc3)(C(F)(F)F)C(F)(F)F)cc2)nc1-c1cc[n+](CCCl)cc1 | 15.5 |  |
| 9.65 | OCC[n+]1ccc(-c2nc(-c3ccc(-c4ccc(-c5nc(-c6cc[n+](CCO)cc6)c(C(F)(F)C(F)(F)F)o5)cc4)cc3)oc2C(F)(F)C(F)(F)F)cc1 | 0.84 |  |
| 2 | CN(C)C(=O)C[n+]1ccc(-c2nc(-c3ccc(-c4ccc(-c5nc(-c6cc[n+](CC(=O)N(C)C)cc6)c(C(F)(F)C(F)(F)F)o5)cc4)cc3)oc2C(F)(F)C(F)(F)F)cc1 |  | 5.5 |
| 0.3 | CN(C)C(=O)C[n+]1ccc(-c2nc(-c3ccc(-c4ccc(-c5nc(-c6cc[n+](CC(=O)N(C)C)cc6)c(C(F)(F)F)o5)cc4)cc3)oc2C(F)(F)F)cc1 | 4 |  |
